Results taken from ChEMBL document CHEMBL1149206, “P1 and P3 optimization of novel bicycloproline P2 bearing tetrapeptidyl alpha-ketoamide based HCV protease inhibitors” (Bioorg Med Chem Lett, 2004).
The source made the active and inactive calls. The calls are words filed in the database; no cut-off is given here.

Legend:
Huh-7 (Homo sapiens) = experiment: Cytotoxic activity in liver Huh-7 cells
[1] = Ratio of cytotoxicity (CC50) to that of replicon (IC50) was determined
Summary of the method: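 Selectivity index: the IC50 from the XTT cytotoxicity assay in Huh-7 cells divided by the IC50 from a modified HCV subgenomic replicon assay.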

[2] = molecular target: Prothrombin (Homo sapiens) (UniProt P00734); experiment: Inhibitory activity against thrombin at 100 uM concentration; Not significant
[3] = molecular target: Kallikrein-1 (Homo sapiens) (UniProt P06870); experiment: Inhibitory activity against kallikrein at 100 uM concentration; Not significant
[4] = molecular target: Serine protease 1 (Homo sapiens) (UniProt P07477); experiment: Inhibitory activity against trypsin at 100 uM concentration; Not significant
Rattus norvegicus [5] = experiment: In vivo concentration in rat liver exposure 8 hour after oral administration 50 mg/kg; Below detection limit; format: ADME, organism-based; parameters: dose 50 mg/kg, route oral
Summary of the method: (§1)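 Male Sprague–Dawley rats given a single oral dose of 50 mg/kg as a suspension in a wet granulation vehicle (povidone/lactose/polysorbate). Blood was collected by orbital sinus and terminal cardiac puncture at selected times up to 8 h. Livers were perfused intracardially with saline before sampling. Plasma and liver drug concentrations were measured by LC/MS/MS.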

[6] = In vivo concentration in rat plasma exposure at 8 hour after oral administration 50 mg/kg; format: ADME, organism-based; parameters: dose 50 mg/kg, route oral; conditions: read-out: C
Summary of the method: as §1

[7] = Ratio of the concentration of liver to that of IC50 replication was determined; format: ADME
Rattus norvegicus [8] = experiment: In vivo concentration in rat liver exposure 0-8 hour after oral administration 50 mg/kg; format: ADME, organism-based; parameters: dose 50 mg/kg, route oral
Summary of the method: as §1

Rattus norvegicus [9] = experiment: In vivo area under curve in rat plasma exposure after oral administration 50 mg/kg; format: ADME, organism-based; parameters: dose 50 mg/kg, route oral
Summary of the method: as §1

Chymotrypsinogen A = Chymotrypsinogen A (Bos taurus, UniProt P00766); experiment: Inhibitory activity against Chymotrypsin
Summary of the method: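 One of a panel of 10 human serine and cysteine proteases (elastase, chymotrypsin, trypsin, kallikrein, plasmin, thrombin, Factor Xa, cathepsins B, G and L).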

[10] = In vivo concentration in rat liver exposure 8 hour after oral administration 50 mg/kg; format: ADME, organism-based; parameters: dose 50 mg/kg, route oral; conditions: read-out: C
Summary of the method: as §1

[11] = Inhibitory activity against plasmin at 100 uM concentration; Not significant

Sequence of Kallikrein-1 (Homo sapiens) (P06870 25-262 limits assumed): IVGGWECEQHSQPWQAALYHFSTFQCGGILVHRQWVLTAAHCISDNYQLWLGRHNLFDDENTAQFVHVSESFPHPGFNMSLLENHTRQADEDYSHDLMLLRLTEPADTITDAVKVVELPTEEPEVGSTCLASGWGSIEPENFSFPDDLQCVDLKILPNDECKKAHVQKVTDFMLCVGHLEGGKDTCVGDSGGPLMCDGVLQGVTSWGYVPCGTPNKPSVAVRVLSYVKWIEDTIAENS
Sequence of Serine protease 1 (Homo sapiens) (P07477 whole entry): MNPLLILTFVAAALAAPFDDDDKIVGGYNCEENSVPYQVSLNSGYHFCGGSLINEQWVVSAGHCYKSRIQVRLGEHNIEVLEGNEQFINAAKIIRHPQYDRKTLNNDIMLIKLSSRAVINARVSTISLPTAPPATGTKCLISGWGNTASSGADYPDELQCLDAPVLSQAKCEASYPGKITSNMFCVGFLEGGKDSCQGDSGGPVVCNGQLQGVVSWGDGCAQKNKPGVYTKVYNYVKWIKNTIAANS

SMILES | inhibition [2] | inhibition [3] | inhibition [4] | C (Rattus norvegicus [5]) | concentration at 8 h [6] | Ratio [7] | Caverage (Rattus norvegicus [8]) | AUC (Rattus norvegicus [9]) | IC50 (Chymotrypsinogen A) | concentration at 8 h [10] | inhibition [11] | CC50 (Huh-7 (Homo sapiens)) | Ratio [1]
CC(C)[C@H](NC(=O)c1cnccn1)C(=O)N[C@H](C(=O)N1C[C@@H]2CCC[C@@H]2[C@H]1C(=O)N[C@@H](CC(F)F)C(=O)C(=O)N[C@@H](C)c1ccccc1)C(C)C |  |  |  |  |  |  |  |  |  |  |  | > 100 µM | > 110
CCC[C@H](NC(=O)[C@@H]1[C@H]2CCC[C@H]2CN1C(=O)[C@@H](NC(=O)[C@@H](NC(=O)c1cnccn1)C(C)C)C(C)(C)C)C(=O)C(=O)N[C@@H](C)c1ccccc1 | inactive | inactive | inactive |  |  |  |  |  |  |  |  |  | 
CCC(C)NC(=O)C(=O)[C@H](CC(F)F)NC(=O)[C@@H]1[C@H]2CCC[C@H]2CN1C(=O)[C@@H](NC(=O)[C@@H](NC(=O)c1cnccn1)C(C)C)C(C)(C)C (stereo partly drawn) |  |  |  |  |  |  |  |  |  |  |  | > 100 µM | > 38
CC(C)[C@H](NC(=O)c1cnccn1)C(=O)N[C@H](C(=O)N1C[C@@H]2CCC[C@@H]2[C@H]1C(=O)N[C@@H](CC(F)F)C(=O)C(=O)N[C@@H](C)c1ccccc1)C(C)(C)C |  |  |  |  |  |  |  |  |  |  |  | > 100 µM | > 159
CCC[C@H](NC(=O)[C@@H]1[C@H]2CCC[C@H]2CN1C(=O)[C@@H](NC(=O)[C@@H](NC(=O)c1cnccn1)C(C)C)C(C)(C)C)C(=O)C(=O)NC(C)CC (stereo partly drawn) | inactive | inactive | inactive |  | 920 ng/mL | 4 | 14 µM | 22300 ng·h/mL | > 100 µM | 8.68 µM | inactive | > 100 µM | > 29

Now from value to molecule, other results behind:

inhibition [2] | inhibition [3] | inhibition [4] | C (Rattus norvegicus [5]) | concentration at 8 h [6] | Ratio [7] | Caverage (Rattus norvegicus [8]) | AUC (Rattus norvegicus [9]) | IC50 (Chymotrypsinogen A) | concentration at 8 h [10] | inhibition [11] | SMILES | CC50 (Huh-7 (Homo sapiens)) | Ratio [1]
 |  |  | Below detection limit | 20 ng/mL | <= 0.23 | </- 0.88 uM | 145 ng·h/mL |  |  |  | CC(C)[C@H](NC(=O)c1cnccn1)C(=O)N[C@H](C(=O)N1C[C@@H]2CCC[C@@H]2[C@H]1C(=O)NC(CC(F)F)C(=O)C(=O)NC1CC1)C(C)C (stereo partly drawn) | > 100 µM | > 26
inactive | inactive | inactive |  |  |  | 6.29 µM | 2860 ng·h/mL |  |  |  | CCCC(NC(=O)[C@@H]1[C@H]2CCC[C@H]2CN1C(=O)[C@@H](NC(=O)[C@@H](NC(=O)c1cnccn1)C(C)C)C(C)C)C(=O)C(=O)NC1CC1 (stereo partly drawn) |  | 
inactive | inactive | inactive |  | 520 ng/mL |  | 16 µM | 25800 ng·h/mL | > 100 µM | 3.67 µM |  | CCC[C@H](NC(=O)[C@@H]1[C@H]2CCC[C@H]2CN1C(=O)[C@@H](NC(=O)[C@@H](NC(=O)c1cnccn1)C(C)C)C(C)(C)C)C(=O)C(=O)NC1CC1 |  | 
inactive | inactive | inactive |  | 40 ng/mL |  | 3.64 µM | 1880 ng·h/mL |  | 0.67 µM |  | CC(C)[C@H](NC(=O)c1cnccn1)C(=O)N[C@H](C(=O)N1C[C@@H]2CCC[C@@H]2[C@H]1C(=O)N[C@@H](CC(F)F)C(=O)C(=O)NC1CC1)C(C)(C)C |  | 
